A short description of data set [1]: Cytotoxicity against human HuH7 cells. In kind it is cell-based, Huh-7. In outline:
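Replicon-bearing Huh-7 cells were grown with compound at 1 μM to 1 mM at a constant final 1% solvent. CC50 = concentration inhibiting cell growth by 50%. Mean of at least three independent experiments ± SD.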

Data set [2] has as its system Hepatitis C virus. The experiment in a line: Antiviral activity against HCV Con 1 by subgenomic replicon assay. In kind it is functional, organism-based, Hepacivirus hominis. Conditions: Con1. In outline: (§1)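 Huh-7 cells carrying a stably replicating subgenomic HCV replicon were grown with compound at 1 μM to 1 mM, final solvent 1%; solvent-only cells served as control. Remaining replication read as luminescence. EC50 = concentration reducing luminescence by 50%; SI = CC50/EC50. Mean of at least three independent experiments ± SD.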
On the technique in general: Replicon systems follow genome replication, usually without infectious particles.

The nature of data set [3]: Selectivity index, ratio of CC50 for human HuH7 cells to EC50 for. On the set-up: species or system Huh-7. In outline:
as §1

Data set [4] is described as follows: Inhibition of HCV NS3 helicase. Further details: species or system Hepacivirus hominis. The gist of the method:
(§2)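 Fluorescence unwinding assay with purified NS3 helicase domains. Genotype 1a was expressed in baculovirus-infected insect cells; genotypes 1b and 3a were cloned from patient blood by RT-PCR, purity 95% by SDS–PAGE. Reactions used 10 nM dsDNA substrate, 20 nM enzyme and 125 nM capture strand. Inhibitor (1–300 μM) was preincubated with enzyme and substrate 15 min at room temperature without ATP. Reactions were started with 1.5 mM ATP and run 60 min at 30 °C, read every 2 min. Activity = initial velocity; inhibition relative to no-inhibitor control. Mean of at least three experiments ± SD.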

A short description of data set [5]: Inhibition of HCV genotype 3a NS3 helicase. Further details: species or system Hepatitis C virus subtype 3a. The gist of the method: as §2
Data set [6] can be described thus: Inhibition of HCV genotype 1a NS3 helicase. On the set-up: species or system Hepatitis C virus subtype 1a. The gist of the method: as §2
Data set [7] relates to Hepatitis C virus. The experiment in a line: Inhibition of HCV genotype 1B NS3 helicase. On the set-up: species or system Hepatitis C virus subtype 1b. In outline: as §2

The term CC50 denotes the concentration that lowers cell viability or growth by half. Lower therefore signals harm at low concentration. What is called EC50 is the midpoint of the concentration-response curve. Low values mean higher potency in that assay, high ones lower potency in that assay. A word on the IC50: it is the concentration at which inhibition is half-maximal. Read a high IC50 as a need for much substance. With `O=c1c(Br)cccc(Br)c1O`, in data set [1], half-maximal cytotoxicity (CC50) was put at 92.7 µM. The compound further gave an EC50 in the data set with Hepatitis C virus [2] of 89.8 µM. Also, the “Ratio CC50/EC50” value in data set [3] is listed as 1. Further, in data set [4], the IC50 is greater than 150 µM.

As to `[N-]=[N+]=N[C@]1(CO)O[C@@H](n2ccc(N)nc2=O)[C@H](O)[C@@H]1O` [4'-AZIDOCYTIDINE], in data set [1], the CC50 was greater than 100 µM. Besides, a half-maximal effect with Hepatitis C virus [2] (EC50) was put at 10.5 µM.

Consider `CN1CCN(Cc2cc(CN3CCN(C)CC3)c(O)c(=O)c(CN3CCN(C)CC3)c2)CC1`, for which the IC50 in data set [5] worked out at 4.5 µM; in data set [6], 3.4 µM; in the data set on Hepatitis C virus [7], 3.5 µM; in data set [4], 3.4 µM. In addition, the CC50 in data set [1] was greater than 1000 µM. Further, in the data set on Hepatitis C virus [2], the EC50 stood at 46.9 µM. Also, the “Ratio CC50/EC50” value in data set [3] is greater than 21.3.

The compound `CC1CCN(Cc2cc(CN3CCC(C)CC3)c(O)c(=O)c(CN3CCC(C)CC3)c2)CC1` showed a 50% cytotoxic concentration (CC50) in data set [1] of 556 µM. For the same compound, a half-maximal effect in the data set on Hepatitis C virus [2] (EC50) was put at 32 µM. Further, in data set [3], the “Ratio CC50/EC50” value is recorded as 17.4. Also, in data set [4], the IC50 is 10.5 µM.

The compound `O=c1ccccc(Br)c1O` came in with a 50% cytotoxic concentration (CC50) in data set [1] of 85.2 µM. This compound also gave an EC50 in the data set on Hepatitis C virus [2] of 121 µM. For the same compound, the “Ratio CC50/EC50” value in data set [3] was found to be 0.7. The compound further returned an IC50 in data set [4] greater than 150 µM.

Compound `O=c1c(CN2CCC(O)CC2)cc(CN2CCC(O)CC2)cc(CN2CCC(O)CC2)c1O` registered a CC50 in data set [1] greater than 250 µM. This compound yielded an EC50 in the data set with Hepatitis C virus [2] greater than 250 µM. In addition, the IC50 in data set [4] worked out at 22.7 µM.

On to `O=c1c(CN2CCCCC2)cc(CN2CCCCC2)cc(CN2CCCCC2)c1O`, for which the half-maximal cytotoxic concentration (CC50) in data set [1] is greater than 500 µM. The same compound registered an EC50 with Hepatitis C virus [2] of 137 µM. Moreover, in data set [3], the “Ratio CC50/EC50” value was greater than 3.6. In addition, the IC50 in data set [4] was 26.5 µM.

`NC(=O)c1ncn([C@@H]2O[C@H](CO)[C@@H](O)[C@H]2O)n1` [RIBAVIRIN] came in with a CC50 in data set [1] of 178 µM. For the same compound, in the data set on Hepatitis C virus [2], the EC50 was 120 µM. Further, in data set [3], the “Ratio CC50/EC50” value is recorded as 1.5.

`O=c1c(Br)cc(CN2CCOCC2)cc(Br)c1O` registered a CC50 in data set [1] of 227 µM. In addition, the EC50 with Hepatitis C virus [2] is 176 µM. Besides, in data set [3], the “Ratio CC50/EC50” value came to 1.3. The same compound showed an IC50 in data set [4] of 17.6 µM.

Consider `O=c1c(Cl)cccc(Cl)c1O`, for which half-maximal cytotoxicity in data set [1] (CC50) was put at 254 µM. For the same compound, in the data set on Hepatitis C virus [2], the EC50 was 334 µM. The “Ratio CC50/EC50” value in data set [3] came to 0.8. In data set [4], the IC50 was greater than 150 µM.

For `O=c1c(CN2CCC(N3CCCC3)CC2)cc(CN2CCC(N3CCCC3)CC2)cc(CN2CCC(N3CCCC3)CC2)c1O`, the half-maximal cytotoxic concentration (CC50) in data set [1] is greater than 200 µM. Besides, the EC50 with Hepatitis C virus [2] was greater than 200 µM. The compound also had an IC50 in data set [4] of 7 µM.

In the case of `CC1CCCN(Cc2cc(CN3CCCC(C)C3)c(O)c(=O)c(CN3CCCC(C)C3)c2)C1` (centres undefined), in data set [1], it took 348 µM to reach half-maximal cytotoxicity (CC50). Besides, a half-maximal response in the data set with Hepatitis C virus [2] (EC50) required 35.6 µM. Further, the “Ratio CC50/EC50” value in data set [3] stood at 9.8. Besides, the IC50 in data set [4] was 17.8 µM.

Regarding `O=c1c(CN2CCCC2)cc(CN2CCCC2)cc(CN2CCCC2)c1O`, in data set [1], the CC50 is greater than 500 µM. Also, the EC50 in the data set on Hepatitis C virus [2] was greater than 500 µM. The compound also displayed an IC50 in data set [4] of 184 µM.

Source of the values: ChEMBL document CHEMBL1250429, “Studies on the anti-hepatitis C virus activity of newly synthesized tropolone derivatives: identification of NS3 helicase inhibitors that specifically inhibit subgenomic HCV replication” (Bioorg Med Chem, 2010).
